# In the library only some 12% were active in any assay of this set; here they are far more common.
# PKD1 kinase inh: inhibitors of human PKD1 kinase, biochemical, fluorescence polarization; hit rate 0.056% among 200,000; AID 797, 2007; Serine/threonine-protein kinase D1 (Homo sapiens), Q15139; PKD1 kinase fluorescence polarization assay; inhibition, % (no concentration beside the values)
# CHOP inh: inhibitors of CHOP promoter induction, primary screen, cell-based, unfolded protein response, luciferase reporter | inhibition, % at 10 µM | hit rate 3.8% among 220,000 | CHO-K1 CHOP-promoter luciferase, tunicamycin-induced, 15-18 h;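 active means compounds that reduced the stress-induced luciferase reporter signal by more than about 70% of percent inhibition, limit read from the data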
# Rad51 HR inh: human RAD51 strand exchange inhibitors, primary screen, biochemical, fluorescence. inhibition, % at 10 µM. AID 1385, 2008. hRad51 DNA strand exchange, fluorescence dequenching. hit rate 0.085% among 200,000;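 active means inhibition above 40% at the single screening dose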
# Target sequence (Q06609 whole entry, looked up): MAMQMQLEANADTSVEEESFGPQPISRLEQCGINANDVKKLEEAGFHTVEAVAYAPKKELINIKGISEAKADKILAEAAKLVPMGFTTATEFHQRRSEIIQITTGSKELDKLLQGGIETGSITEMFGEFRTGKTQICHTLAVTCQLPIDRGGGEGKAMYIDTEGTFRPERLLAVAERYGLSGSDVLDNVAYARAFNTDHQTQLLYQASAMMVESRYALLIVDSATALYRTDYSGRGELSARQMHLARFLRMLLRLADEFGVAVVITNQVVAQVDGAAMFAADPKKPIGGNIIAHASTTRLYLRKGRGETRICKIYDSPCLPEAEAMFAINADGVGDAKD
#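 System: human Rad51 nucleoprotein filaments preassembled on unlabelled ssDNA. Reagent: labelled 47-mer dsDNA for strand exchange. Schedule: 30-min compound preincubation and 15-min exchange, both room temperature. Measured by: FRET fluorescence dequenching, excitation 485 nm, emission 520 nm. Read-out: Fluorescence-based percent inhibition, control- and blank-normalised. Benchmarks: plate controls and plate blanks.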
# Wee1 degr inh: Wee1 degradation inhibitors, primary screen, cell-based, HeLa, Wee1K328M-luciferase, luminescence. AID 1321, 2008. hit rate 1.2% among 220,000. Wee1-like protein kinase (Homo sapiens), P30291. HeLa Luc-Wee1K328M stability; 100% = proteasome inhibitor MG132 effect. reporter increase, % at 5 µM;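 active means activation above the mean of all tested compounds plus 3 SD, set per screening run, cut at about 8.8% in these data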;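 further: cells exposed to compound for 20 h before luminescence read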
# Lmaj promast: Leishmania major promastigote growth inhibition, primary screen; inhibition, % at 10 µM; hit rate 9% among 200,000; AID 1063, 2008; Leishmania major promastigotes, resazurin fluorescence viability;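 further: promastigotes grown with compound for 44 hours at 28 °C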
# Arbovirus inh: antivirals against arbovirus infection, primary screen, cell-based, full library, 10K replicate subset. arbovirus infection cell-based antiviral screen. inhibition, % at 10 µM. hit rate 0.37% among 200,000. AID 1251, 2008; in the data active means inhibition above about 30%
# Hits are given with their value; – = inactive; · = not tested or not shown. Unless noted, no stated cut-off is given here; in the data, active means inhibition above about 50%; inactive means the rest.
SMILES,PKD1 kinase inh,CHOP inh,Rad51 HR inh,Wee1 degr inh,Lmaj promast,Arbovirus inh
CC1CCCN(CC(=O)N2CCCc3ccccc32)C1 (centres undefined),–,–,–,–,–,–
CC12CN3CCN(C1)CC(C)(C3)C2=NN,·,–,–,–,·,·
COC(=O)C1=C(c2cc3ccccc3s2)C[C@@H]2CC[C@H]1N2C(=O)N1CCCCC1,·,·,–,·,·,·
COc1ccc(C(=O)C2CCCN(C3CSCCSC3)C2)c(C)c1 (centres undefined),–,–,–,–,97,–
COc1cccc(C2=NOC(C(=O)N3CCC4(CC3)OCCO4)C2)c1 (centres undefined),–,–,87,–,–,–
CC(C)(C)N1Cc2ccccc2C1=N,–,–,–,–,–,–
CC1(c2ccc(Cl)cc2Cl)OCC(Cn2cncn2)O1 (centres undefined),–,–,·,–,–,–
O=C(CNC1CCCC1)Nc1ccc(N2CCCCCC2)cc1,–,–,–,–,85,–
CCCCCCn1c(=O)c(C(=O)Nc2ccncc2)c(O)c2ccccc21,·,·,·,·,·,–
Cc1cccc(OP(N)(=O)Oc2cccc(C)c2C)c1C,·,–,–,–,·,·
CCOC(=O)C1=C(N)OC2=C(C(=O)CCC2)C12C(=O)N(C)c1ccccc12 (centres undefined),·,–,·,–,·,·
CCOC(=O)c1c(-n2c(C)cc(/C=C3\C(=O)NC(=O)N(C)C3=O)c2C)sc2c1CCCC2,–,77,–,–,93,–
NC(CP(=O)(O)O)C(=O)O (centres undefined),·,–,·,·,·,·
CCOC(=O)C1(CCc2ccccc2)CCN(Cc2cccc3cnccc23)CC1,–,–,·,–,82,–
O=C(Cc1ccccc1)N1CCN(CC2CC=CCC2)CC1 (centres undefined),–,–,·,–,81,–
Clc1ccc(COC(Cn2ccnc2)c2ccc(Cl)cc2Cl)cc1 (centres undefined),–,–,–,–,98,–
CCOP(=O)(OCC)C(NC(=O)CC(C)C)C(Cl)(Cl)Cl (centres undefined),–,71,–,–,–,–
CC(=O)N1CCC(N2CCCC(C(=O)c3cccc(Cl)c3)C2)CC1 (centres undefined),–,–,–,–,92,–
O=c1[nH]c(=O)n(CCc2ccccc2)c(O)c1C=NC1CC1,·,–,·,–,·,·
C1=C(CCNCc2ccccc2)CCCC1,–,–,–,9.3,73,–
CCCCN1CCC(O)(c2ccccc2)C(C(=O)c2ccccc2)C1 (centres undefined),–,–,–,–,97,–
CCCc1[nH]nc2c1C1(C(=O)N(Cc3ccccc3)c3ccccc31)C(C(=O)OC)=C(N)O2 (centres undefined),–,–,–,–,82,–
Nc1c(C(=O)OCC2CCCO2)c2nc3ccccc3nc2n1Cc1cccs1 (centres undefined),–,–,–,–,95,–
Clc1ccc(CO/N=C(\Cn2ccnc2)c2ccc(Cl)cc2Cl)c(Cl)c1,·,·,–,·,·,·
CNP(=O)(Oc1ccccc1)OC12CC3CC(CC(C3)C1)C2 (centres undefined),–,–,–,–,–,–
SMILES,PKD1 kinase inh,CHOP inh,Rad51 HR inh,Wee1 degr inh,Lmaj promast,Arbovirus inh
Cc1ccc2c(c1)[C@@H]1CN(C)CC[C@@H]1N2C(=O)Nc1cccc(C(F)(F)F)c1,–,–,–,–,81,–
C/C=C(/C)C(=O)O[C@H]1C(C)=C2[C@H]([C@@H]1OC(=O)CCCCCCC)[C@@](C)(OC(C)=O)C[C@H](OC(=O)CCC)[C@@]1(O)[C@H]2OC(=O)[C@@]1(C)O,·,–,·,·,·,·
CCCC1COC(Cn2cncn2)(c2ccc(Cl)cc2Cl)O1 (centres undefined),–,–,–,–,92,–
OC1(c2ccccc2F)CC2CCC(C1)N2CCN1CCOCC1 (centres undefined),–,–,–,–,52,–
C/C(=C\c1ccc(N(C)C)cc1)[N+](=O)[O-],–,–,·,–,100,–
C=CCN1C[C@@H](C)N([C@H](c2ccc(C(=O)N(CC)CC)cc2)c2cccc(OC)c2)C[C@@H]1C,·,–,·,·,·,·
NP(=O)(Oc1ccc(Cl)cc1)Oc1ccc(Cl)cc1,–,–,–,–,–,–
COc1ccc(OCC(=O)N2CCN(CC3CC4C=CC3C4)CC2)cc1 (centres undefined),–,–,–,–,87,–
COc1ccc(OCC(=O)N2CCN(Cc3nc4cc([N+](=O)[O-])ccc4n3C)CC2)cc1,–,–,·,–,–,–
COC(=O)C1=C(c2ccc(S(C)(=O)=O)cc2)C[C@@H]2CC[C@H]1N2C(=O)NCc1ccc(C(F)(F)F)cc1,·,·,–,·,·,·
CC(=O)c1c(C)n(Cc2ccccc2Cl)c2ccc(O)cc12,–,–,–,–,–,–
CN(C(=O)Oc1ccc(C(=O)c2ccc(Cl)cc2)cc1)c1ccccc1,–,–,–,–,56,–
OC(c1cccc(Cl)c1)(c1cccc(Cl)c1)C1CN2CCC1CC2 (centres undefined),–,–,–,–,100,–
CC(=NCc1ccco1)c1c(O)n(-c2ccc(Cl)cc2)c(=O)[nH]c1=O,·,–,–,–,·,·
CN1CCN(c2ccc(/C=C3\C(=O)NC(=S)N(c4cccc(Br)c4)C3=O)o2)CC1,–,–,–,–,–,37
COc1ccc(C(=O)C2CCCN(C3CSCCSC3)C2)c(OC)c1 (centres undefined),–,–,–,–,–,–
O=C(Cc1ccccc1)N1CCN(CC2CC3C=CC2C3)CC1 (centres undefined),–,–,–,–,67,–
O=[N+]([O-])c1cccc(CN2CCN(Cc3ccc(Cl)cc3)CC2)c1,–,–,–,–,85,–
O=C(C1CC(c2ccc(Cl)c(Cl)c2)=NO1)N1CCC2(CC1)OCCO2 (centres undefined),–,–,–,9.8,–,–
O=C(Cc1ccccc1)N1CCN(Cc2cccnc2)CC1,–,–,–,–,–,–
CCCc1[nH]nc2c1C1(C(=O)N(CC(N)=O)c3ccccc31)C(C(=O)OC)=C(N)O2 (centres undefined),–,–,–,–,–,–
CN1CCN(C(=O)Cc2ccccc2)CC1,·,–,·,–,·,·
O=P(C(c1c[nH]c2ccccc12)N1CCOCC1)(N1CCOCC1)N1CCOCC1 (centres undefined),–,–,–,–,–,–
CCCn1c(C)cc(C=O)c1C,–,–,·,–,–,–
COc1cc2nc(N3CCN(C(=O)c4ccco4)CC3)nc(N)c2cc1OC,–,–,–,–,100,–
COCCN1C(=O)NC(=O)/C(=C\c2ccc(Br)cc2)C1=O,–,–,–,–,–,–
COc1ccc(O)c(CN2CCCC(C(=O)c3ccccc3SC)C2)c1 (centres undefined),–,–,–,–,–,–
Cc1c(C(=O)Nc2ccccc2)cc(-c2ccccc2)n1CCCN1CCOCC1,·,–,–,–,·,·
CCCCn1c(=O)c(C(=O)Nc2nnc(C(C)C)s2)c(O)c2ccccc21,–,–,–,–,–,–
CCOC(=O)COc1ccc2c(c1)c(C(C)=O)c(C)n2Cc1ccccc1,–,–,–,–,76,–
